Data published in PubChem BioAssay.
The source made the active and inactive calls.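 Rule for the calls, unless noted: active = viability at or below 10% of carrier control in both of two separate runs; inconclusive = viability at or below 10% in only one of the two runs; inactive = the rest.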

What was measured:
[1] = reducers of endogenous Her2 protein level, primary screen, SKBR3 breast tumor cells, AlphaScreen, ATP viability (AID 461;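 active = Her2 level under about 52% in both replicate screens, with viability over 70% of control, limit read from the data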;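 for Her2 level: lower value means less Her2 protein in the cells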;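 for viability: percent of carrier control wells set as 100% viability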); settings: 18-24 h, measured here: SKBR3 viability, ATP luminescence, at 10 µM
[2] = target: Receptor tyrosine-protein kinase erbB-2 (Homo sapiens) (UniProt P04626); experiment: as above; settings: 18-24 h, at 10 µM, stronger effect = lower value
Chain of Receptor tyrosine-protein kinase erbB-2 (Homo sapiens) (P04626 whole entry, looked up): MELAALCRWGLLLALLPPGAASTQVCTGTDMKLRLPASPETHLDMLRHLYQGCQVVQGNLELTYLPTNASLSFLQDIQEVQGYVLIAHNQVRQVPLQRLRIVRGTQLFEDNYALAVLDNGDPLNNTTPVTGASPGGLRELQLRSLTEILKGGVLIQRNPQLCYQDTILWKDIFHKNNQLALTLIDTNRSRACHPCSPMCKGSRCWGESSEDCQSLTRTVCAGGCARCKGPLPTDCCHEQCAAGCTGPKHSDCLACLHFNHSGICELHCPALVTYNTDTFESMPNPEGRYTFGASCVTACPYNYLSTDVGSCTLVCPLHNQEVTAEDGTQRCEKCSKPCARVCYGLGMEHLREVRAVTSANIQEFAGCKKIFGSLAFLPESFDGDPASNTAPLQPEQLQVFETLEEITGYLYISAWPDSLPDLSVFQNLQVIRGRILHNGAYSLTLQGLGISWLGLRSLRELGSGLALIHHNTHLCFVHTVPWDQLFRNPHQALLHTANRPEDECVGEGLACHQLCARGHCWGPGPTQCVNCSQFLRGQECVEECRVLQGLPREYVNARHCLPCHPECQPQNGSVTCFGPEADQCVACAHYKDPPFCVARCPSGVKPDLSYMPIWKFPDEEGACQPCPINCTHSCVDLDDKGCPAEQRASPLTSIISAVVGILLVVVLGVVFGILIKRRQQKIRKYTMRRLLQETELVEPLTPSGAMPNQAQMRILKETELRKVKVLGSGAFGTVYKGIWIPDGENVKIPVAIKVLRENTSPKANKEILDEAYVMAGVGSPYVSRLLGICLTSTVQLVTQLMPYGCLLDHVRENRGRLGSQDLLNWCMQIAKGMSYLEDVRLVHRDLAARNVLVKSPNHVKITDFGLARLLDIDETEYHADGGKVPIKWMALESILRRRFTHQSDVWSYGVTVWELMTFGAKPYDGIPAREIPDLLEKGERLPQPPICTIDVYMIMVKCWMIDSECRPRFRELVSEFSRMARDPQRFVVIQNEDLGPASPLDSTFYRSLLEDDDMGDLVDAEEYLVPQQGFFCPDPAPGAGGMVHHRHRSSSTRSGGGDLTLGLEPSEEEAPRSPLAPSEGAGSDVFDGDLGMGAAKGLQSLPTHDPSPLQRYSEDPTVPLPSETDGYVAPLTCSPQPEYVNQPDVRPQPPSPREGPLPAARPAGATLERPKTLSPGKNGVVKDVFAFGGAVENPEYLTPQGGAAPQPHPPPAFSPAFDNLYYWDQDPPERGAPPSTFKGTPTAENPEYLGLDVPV

[3] = SK-BR-3 cell growth inhibitors, pilot screen, 24 h, human (AID 572); settings: SK-BR-3 viability, CellTiter-Glo luminescence, at 10 µM, stronger effect = lower value;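 note: compound exposure lasted between 18 and 24 h rather than exactly 24 h; 100% = carrier-treated control wells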
[4] = HUVEC growth inhibition – cell-based, human, primary screen (AID 575;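 active = viability at or below 30% in both replicate assays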;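 note: 100% = median of untreated cell wells with 0.1% DMSO on each plate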); settings: HUVEC proliferation, CellTiter-Glo luminescence, 72 h; at 10 µM; stronger effect = lower value
Outline: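 Timing: 72 h treatment at 37 °C; material: HUVEC primary cells; technique: CellTiter-Glo luminescence measuring cellular ATP; controls: vehicle and MePR control wells; measure: percent of median DMSO-control luminescence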

[5] = growth inhibitors of H69AR lung tumor, primary screen, human, duplicate replicates (AID 580;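 active = viability at or under a set limit in both replicates, limit being median viability minus 3 SD, cut at about 48% in these data, passing the limit was not always enough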;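 note: 100% = mean luminescence of untreated wells and 0% = no signal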); settings: H69AR lung tumor cells viability, ATP luminescence, 72 h; at 10 µM; stronger effect = lower value
[6] = reversal of MRP1-mediated doxorubicin resistance, pilot screen, H69AR cells, doxorubicin co-treatment (AID 601;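 active = viability loss from added drug above about 55%, and viability with drug at most 40%, in both replicates, limit read from the data, passing the limit was not always enough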); settings: CellTiter-Glo, 72 h, at 10 µM; for differential viability (reversal): stronger effect = higher value
[7] = 384-well plate pilot, post-Golgi transport modulator project, inhibition of yeast transport mutant growth (AID 636; in the data active = inhibition above about 31%); settings: absorbance 615 nm, about 18 h, stronger effect = higher value
[8] = growth suppression of yeast trafficking mutant, preliminary HTS, modulators of trafficking downstream of Golgi apparatus project, 1536-format plate, OD 615 nm (AID 637; in the data active = inhibition above about 30%); settings: yeast transport mutant growth, absorbance 615 nm, 18 h; stronger effect = higher value
[9] = H69AR cells + 2 uM doxorubicin, measured here: viability with 2 uM doxorubicin, stronger effect = lower value
[10] = H69AR cells, compound alone cytotoxicity

| Compound | viability [1] [%] | Her2 level [2] | viability [3] | viability [4] | viability [5] | differential viability (reversal) ([6]; H69AR cells + 2 uM doxorubicin) | viability [6, 9] [%] | viability [6, 10] [%] | inhibition [7] | inhibition [8] |
| --- | --- | --- | --- | --- | --- | --- | --- | --- | --- | --- |
| CCOC(=O)c1c(NC(=O)c2ccn(CC)n2)sc2c1CCCC2 | 88 | 70% (inactive) | 88% (inactive) | 75.5% (inactive) | 77.2% (inactive) | -15% (inactive) | 92.2 | 77.2 | -4.74% (inactive) | 1.67% (inactive) |
| Cc1cc(O)c(C(C)C)cc1N=C1CSC(=O)N1 | 89 | 78.5% (inactive) | 89% (inactive) | 95.3% (inactive) | 87.7% (inactive) | 1.7% (inactive) | 86 | 87.7 | -2.11% (inactive) | -1.82% (inactive) |
| CC(C)(CO)NC(=O)CCCOc1ccc(Cl)cc1Cl | 97 | 104% (inactive) | 97% (inactive) | 84.5% (inactive) | 98.1% (inactive) | 19% (inactive) | 79.2 | 98.1 | -0.26% (inactive) | 0.17% (inactive) |
| O=C(Nc1nnc(COc2ccc(F)cc2)s1)c1cccs1 | 107 | 88.5% (inactive) | 107% (inactive) | 60% (inactive) | 106% (inactive) | 21.3% (inactive) | 84.9 | 106 | -6.93% (inactive) | -0.48% (inactive) |
| CCCCN(c1ccccc1)S(=O)(=O)c1ccc2c(c1)CCN2C(=O)CCC(=O)O | 116 | 100% (inactive) | 116% (inactive) | 93.8% (inactive) | 91.9% (inactive) | 1.98% (inactive) | 90 | 91.9 | -1.58% (inactive) | -6.73% (inactive) |
| COc1cccc(-n2c(C)nc3c(cnn3-c3ccc(C)cc3)c2=O)c1 | 86 | 102% (inactive) | 86% (inactive) | 79.6% (inactive) | 90.4% (inactive) | -12% (inactive) | 102 | 90.4 | 0.66% (inactive) | -10.5% (inactive) |
| N#Cc1nc(-c2cccs2)oc1NCCc1ccccc1 | 93.5 | 86.5% (inactive) | 93.5% (inactive) | 84.3% (inactive) | 102% (inactive) | 18.3% (inactive) | 83.4 | 102 | -1.18% (inactive) | 1.29% (inactive) |
| CC1(C)CC(=O)C(C#N)=C(NCCCO)C1 | 99.5 | 98.5% (inactive) | 99.5% (inactive) | 91.5% (inactive) | 100% (inactive) | -2.31% (inactive) | 103 | 100 | -1.2% (inactive) | 0.97% (inactive) |
| O=C(c1ccc(Cl)cc1)C1CCN(C(=O)NC2CCCCC2)CC1 | 92 | 92% (inactive) | 92% (inactive) | 101% (inactive) | 101% (inactive) | 14% (inactive) | 87 | 101 | -4.8% (inactive) | -7.26% (inactive) |
| Cc1ccc(S(=O)(=O)NC(=O)c2cc(C)n(CCCn3ccnc3)c2C)cc1 | 101 | 84% (inactive) | 101% (inactive) | 94.2% (inactive) | 90.7% (inactive) | 2.88% (inactive) | 87.8 | 90.7 | -7.2% (inactive) | 0.82% (inactive) |
| O=C(O)CC1NC(=O)N(c2ccccc2)C1=O (stereo not given) | 108 | 85% (inactive) | 108% (inactive) | 109% (inactive) | 99.3% (inactive) | 7.85% (inactive) | 91.5 | 99.3 | -5.33% (inactive) | 0% (inactive) |
| Clc1ccc(SCCn2ccnc2)cc1 | 96 | 96% (inactive) | 96% (inactive) | 94.3% (inactive) | 96.2% (inactive) | 11.8% (inactive) | 84.3 | 96.2 | -6.22% (inactive) | -10.2% (inactive) |
| Nc1nc(C2C(=O)CCCC2=O)cs1 | 97.5 | 99.5% (inactive) | 97.5% (inactive) | 102% (inactive) | 103% (inactive) | 5.64% (inactive) | 97.6 | 103 | -2.89% (inactive) | 4.1% (inactive) |
| Cc1cccn2c(=O)c3cc(C(=O)N4CCCc5ccccc54)n(C)c3nc12 | 86.5 | 80% (inactive) | 86.5% (inactive) | 97.2% (inactive) | 90.2% (inactive) | 1.01% (inactive) | 89.2 | 90.2 | -1.89% (inactive) | -5.08% (inactive) |
| O=C(c1ccccc1)c1ccc2nc[nH]c2c1 | 96.5 | 89.5% (inactive) | 96.5% (inactive) | 75.4% (inactive) | 102% (inactive) | -15.3% (inactive) | 117 | 102 | 0.26% (inactive) | 3.06% (inactive) |
| Cc1cc(-c2nc3ncccc3o2)ccc1N | 99 | 76.5% (inactive) | 99% (inactive) | 92.6% (inactive) | 90.4% (inactive) | 6.33% (inactive) | 84 | 90.4 | -2.37% (inactive) | 11% (inactive) |
| CCCCN(C)Cc1c(C)[nH]c2c(Cl)cccc2c1=O | 84.5 | 87% (inactive) | 84.5% (inactive) | 96% (inactive) | 90.6% (inactive) | 13.7% (inactive) | 76.9 | 90.6 | -4.34% (inactive) | -2.06% (inactive) |
| COc1ccc(CCNC(=O)CC2COc3ccccc3O2)cc1OC (stereo not given) | 102 | 93% (inactive) | 102% (inactive) | 100% (inactive) | 85.4% (inactive) | 4.62% (inactive) | 80.8 | 85.4 | -4.67% (inactive) | 8.36% (inactive) |
| CCN(CC)S(=O)(=O)c1ccc(C(=O)Oc2ccc3c(c2)OCO3)cc1 | 101 | 84% (inactive) | 101% (inactive) | 86.6% (inactive) | 90.5% (inactive) | 4.36% (inactive) | 86.1 | 90.5 | -5.53% (inactive) | -4.13% (inactive) |
| CCCCn1nnnc1SCC(=O)N1CCN(C(=O)c2ccco2)CC1 | 116 | 100% (inactive) | 116% (inactive) | 111% (inactive) | 93.6% (inactive) | 7.26% (inactive) | 86.3 | 93.6 | -6.71% (inactive) | 1.75% (inactive) |
| CCOC(=O)N1CCN(c2c(NCC3CCN(Cc4cccc(C)c4)CC3)c(=O)c2=O)CC1 | 102 | 89.5% (inactive) | 102% (inactive) | 81.7% (inactive) | 107% (inactive) | 15% (inactive) | 92.2 | 107 | -2% (inactive) | 2.95% (inactive) |
| Cc1nc2ccccc2cc1C(=O)NCc1ccco1 | 130 | 90% (inactive) | 130% (inactive) | 91.3% (inactive) | 93.3% (inactive) | 8.23% (inactive) | 85.1 | 93.3 | -4.93% (inactive) | 7.42% (inactive) |
| COC(=O)c1sc(S(=O)(=O)Nc2ccc3cn[nH]c3c2)c(C(=O)OC)c1C | 97 | 93.5% (inactive) | 97% (inactive) | 77.6% (inactive) | 78.2% (inactive) | -12.4% (inactive) | 90.6 | 78.2 | -2.5% (inactive) | -6.55% (inactive) |
| COc1ccc(C)cc1NS(=O)(=O)c1ccc(NS(=O)(=O)c2ccc(NC(C)=O)cc2)cc1 | 128 | 104% (inactive) | 128% (inactive) | 94.9% (inactive) | 93.5% (inactive) | 4.67% (inactive) | 88.9 | 93.5 | -6.67% (inactive) | 1.29% (inactive) |
| COC(=O)c1cccc(Oc2nc3c(c(=O)n(C)c(=O)n3C)n2C(C)C)c1 | 80.5 | 84% (inactive) | 80.5% (inactive) | 79.6% (inactive) | 79.6% (inactive) | -20.9% (inactive) | 101 | 79.6 | -2.93% (inactive) | 2% (inactive) |
| CCc1nnc2sc(-c3cc(-c4ccccc4)nc4ccccc34)nn12 | 71 | 65% (inactive) | 71% (inactive) | 75.5% (inactive) | 86.9% (inactive) | -0.185% (inactive) | 87.1 | 86.9 | -1.82% (inactive) | 1% (inactive) |
| COc1ccccc1C1CC(c2ccc(C)cc2)Nc2ncnn21 (stereo not given) | 107 | 116% (inactive) | 107% (inactive) | 108% (inactive) | 102% (inactive) | -16% (inactive) | 118 | 102 | 4.67% (inactive) | -3.17% (inactive) |
| CCn1c2ccccc2c2cc(NC(=O)CSc3nnc(C4CC4)n3Cc3ccco3)ccc21 | 104 | 88% (inactive) | 104% (inactive) | 75.5% (inactive) | 79% (inactive) | -16.2% (inactive) | 95.2 | 79 | -6.45% (inactive) | -3.17% (inactive) |
| CCOC(=O)N1CCC(NC(=O)CSCc2nc(-c3cccc(OC)c3)oc2C)CC1 | 94.5 | 91% (inactive) | 94.5% (inactive) | 97.7% (inactive) | 106% (inactive) | 2.79% (inactive) | 103 | 106 | -2% (inactive) | 3.06% (inactive) |
